Read-outs that look alike come from different tables or passages of the source.
Legend:
Format in all cases: cell-based, human
MRC-5 fibroblasts = assay: MTT cytotoxicity assay, non-tumour cells; details: read-out: IC50 (μM) ± S.D. MRC-5, 72 hrs treatment, MTT test
LoVo cells [1] = assay: MTT cytotoxicity assay; details: read-out: IC50 (μM) ± S.D. LoVo, MTT test
DLD1 cells = assay: MTT cytotoxicity assay; details: read-out: IC50 (μM) ± S.D. DLD1; 72 hrs treatment, MTT test
HFF-1 fibroblasts = assay: MTT cytotoxicity assay, non-tumour cells; details: read-out: IC50 (μM) ± S.D. HFF-1, 72 hrs treatment, MTT test
HCT-15 cells = assay: MTT cytotoxicity assay; details: read-out: IC50 (μM) ± S.D. HCT-15; 72 hrs treatment, MTT test
In short: (§1)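 Cells grown with 10% foetal calf serum, penicillin/streptomycin and 2 mM L-glutamine (HCT-15 in RPMI, SW480 in DMEM). Exposed 72 hrs to increasing concentrations diluted from 1 mg/ml stocks in physiological solution, then MTT read-out. Mean absorbance per dose expressed as % of control versus concentration. IC50 from four-parameter logistic fit. Means ± S.D. of at least three measurements.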

SW480 cells = assay: MTT cytotoxicity assay; details: read-out: IC50 (μM) ± S.D. SW480; 72 hrs treatment, MTT test
In short: as §1

LoVo cells [2] = assay: Nuclear DNA fragmentation ELISA; details: 12 hr treatment, IC50 concentration
LoVo–OxPt cells = assay: MTT cytotoxicity assay, oxaliplatin-resistant cells; details: read-out: IC50 (μM) ± S.D. LoVo–OxPt; 48 hrs treatment, MTT test
[3] = test system: cytochrome c release in LoVo cells; assay: Cytochrome c release; details: IC50 concentration, 12 hrs (CP also 6 and 24 hrs)
In short: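 LoVo cells (30 × 10⁶) were exposed to the test compound for 12 hrs. Cytochrome c release was then assessed by Western blotting. Values are means ± S.D. of at least three measurements.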

[4] = test system: caspase-3/-7, -6, -8, -9 in LoVo cells; assay: Caspase activation; details: 12 or 24 hrs
In short: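 LoVo cells (10⁶) exposed 12 or 24 hrs, then lysed in 1% Triton X-100, sucrose, 5 mM EDTA, 10 mM Tris-HCl, 2 mM DTT (pH 7.6). Lysate protein incubated 60 min at 37°C with fluorogenic AMC substrates: Ac-DEVD (caspase-3/-7), Ac-VEID (-6), Ac-IETD (-8), Ac-LEHD (-9). AMC release read at ex 370/em 460 nm. Means of at least three independent experiments ± S.D.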

LoVo cells [5] = assay: Alkaline single-cell gel electrophoresis assay; details: 12 hrs, IC50 concentration

Structure (SMILES)	IC50 (MRC-5 fibroblasts)	IC50 (LoVo cells [1]; 72 hrs treatment)	IC50 (DLD1 cells)	IC50 (HFF-1 fibroblasts)	IC50 (HCT-15 cells)	IC50 (SW480 cells)	IC50 (LoVo cells [1]; 48 hrs treatment)	increase in histone-DNA formation compared to controls (LoVo cells [2])	IC50 (LoVo–OxPt cells)	cytochrome c release [3]	caspase-3/-7, -6, -8, -9 activity (free AMC) [4]	comet appearance / electrophoretic migration of DNA fragments (LoVo cells [5])
N.N.[Cl][Pt][Cl] [CisPt, Cisplatin]	19.7 ± 1.31 µM	9.02 ± 1.34 µM	8.01 ± 2.22 µM	23.4 ± 1.97 µM	16.6 ± 2.63 µM	25.2 ± 3.33 µM	–	–	–	–	–	–
O=C1[O][Pt]2([NH][C@@H]3CCCC[C@H]3[NH]2)[O]C1=O [OxPt, oxaliplatin]	23.9 ± 1.35 µM	0.33 ± 0.17 µM	5.81 ± 1.93 µM	27.1 ± 1.29 µM	2.37 ± 0.58 µM	4.2 ± 0.75 µM	2.05 ± 0.43 µM	roughly 30 fold	10.9 ± 1.34 µM	substantial cytohrome c release	substantial activation of all caspases	significant increase in comet appearance

Reference: PMC3823100 (Journal of Cellular and Molecular Medicine, 2011)
